Screening results: PubChem, Broad Institute
Only a selection was taken, and hits are over-represented in it overall.
A1 apoptosis 2 – A1 inhibitors via caspase activation, primary screen, cell-based, luminescence, HTS, two replicates. MEF A1-2A-BIM cells, caspase-Glo luminescence, 3 h; percent of clofoctol response, DMSO zero. caspase activation, % (no concentration beside the values). 24,000 tested, under 10 active; in the data active means caspase activation above about 5.9%
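System: mouse embryonic fibroblasts co-expressing A1 and BIM (A1-2A-BIM), primed for A1 dependence; amount: 2500 cells/well; doses: 50 nL pinned compound; schedule: cells settled overnight, compound exposure 3 h at 37 °C, 5% CO2; detection: Caspase-Glo 3/7 luminescence, 1 h at room temperature; read-out: Caspase-3/7 activation, seen as rise in luminescence signal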
T cruzi HTS – inhibitors of intracellular Trypanosoma cruzi, primary screen, cell-based, plate reader, single point, set 2. intracellular Trypanosoma cruzi in host cells. activity score (inhibition), % at 5.01 µM. actives 4.9% (n = 22,000). AID 651903, 2012; in the data active means activity score above about 55%;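 further: parasites and compound incubated about four days before reading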
INS-1E ATP HTS – protection of INS-1E cells from cytokine death, primary screen, ATP luminescence, single point; actives 0.1% (n = 20,000); AID 488910, 2010; INS-1E cytokine-induced death, 48 h; normalised: neutral wells 0, positive control 100; protection from cytokine-induced ATP loss, % at 10 µM;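 active means mean replicate protection from cytokine-induced ATP loss at least 50% and at least 75% of replicates each reaching 50%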
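Material: INS-1E rat cells; Quantity: 8000 cells/well; Buffer or medium: phenol-red-free RPMI with 5% fetal bovine serum; Probe or stimulus: cytokine cocktail of IFN-γ, TNF-α and IL-1β; Compound dosing: single test concentration per compound, delivered by pin transfer; Incubation: 48 h co-treatment, 10 min post-lysis read; Signal: CellTiter-Glo luminescence.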
Of the large screens only hits and unclear results are named; the others gave an inactive call.

C[C@H]1CN([C@@H](C)CO)C(=O)c2cccc(NC(=O)c3nc4ccccc4s3)c2O[C@@H]1CN(C)Cc1ccc(Oc2ccccc2)cc1	none
C[C@H]1CN([C@@H](C)CO)C(=O)c2cc(NC(=O)Nc3cccc4ccccc34)ccc2O[C@H]1CN(C)Cc1ccc(-c2ccccc2)cc1	none (no result: INS-1E ATP HTS)
C[C@@H]1CN([C@@H](C)CO)C(=O)c2cccc(NC(=O)Nc3ccc(C(F)(F)F)cc3)c2O[C@H]1CN(C)C(=O)NC1CCCCC1	none
COc1ccc(S(=O)(=O)N(C)C[C@@H]2Oc3ccc(NS(=O)(=O)c4ccc(Cl)cc4)cc3CC(=O)N([C@@H](C)CO)C[C@@H]2C)cc1	none
C[C@H]1CN([C@@H](C)CO)C(=O)c2cccc(NC(=O)c3ccncc3)c2O[C@@H]1CN(C)Cc1ccc(C(F)(F)F)cc1	T cruzi HTS 78
COc1ccc(S(=O)(=O)N(C)C[C@@H]2Oc3c(NC(=O)Nc4ccc(C(F)(F)F)cc4)cccc3C(=O)N([C@H](C)CO)C[C@@H]2C)cc1	T cruzi HTS 74 (no result: A1 apoptosis 2)
C[C@@H]1CN([C@H](C)CO)C(=O)c2cc(NC(=O)Nc3ccc4c(c3)OCO4)ccc2O[C@@H]1CN(C)Cc1ccc(-c2ccccc2)cc1	T cruzi HTS 88
C[C@@H]1CN([C@H](C)CO)C(=O)c2cccc(NC(=O)CCCCCC(=O)Nc3ccccc3N)c2O[C@@H]1CN(C)Cc1ccc(Cl)c(Cl)c1	T cruzi HTS 61 (no result: A1 apoptosis 2)
O=C(NO)c1cccc(C(=O)N/N=C/c2ccc(Br)s2)c1	none
C[C@@H]1CN([C@H](C)CO)C(=O)c2cc(NS(=O)(=O)c3ccc(F)cc3)ccc2O[C@@H]1CN(C)Cc1ccc(C(F)(F)F)cc1	none (no result: A1 apoptosis 2)
CCCC[C@H]1OB(O)C[C@H]2C1=C(COc1ccccc1)Cn1c(=O)n(-c3ccccc3)c(=O)n12	none (no result: T cruzi HTS, INS-1E ATP HTS)
COc1ccc(S(=O)(=O)Nc2ccc3c(c2)CC(=O)N([C@H](C)CO)C[C@@H](C)[C@H](CN(C)CC2CCCCC2)O3)cc1	T cruzi HTS 59
C[C@@H]1CN([C@@H](C)CO)C(=O)c2cc(NS(=O)(=O)c3ccccc3)ccc2O[C@@H]1CN(C)Cc1ccc(C(F)(F)F)cc1	none (no result: A1 apoptosis 2)
Cc1ccc(S(=O)(=O)Nc2ccc3c(c2)CC(=O)N([C@H](C)CO)C[C@@H](C)[C@@H](CN(C)CC2CCCCC2)O3)cc1	none (no result: A1 apoptosis 2)
C[C@H](CO)N1C[C@H](C)[C@H](CN(C)Cc2ccc(C(F)(F)F)cc2)Oc2ccc(NC(=O)Nc3ccccc3)cc2CC1=O	none
C[C@H]1CN([C@@H](C)CO)C(=O)c2cccc(NC(=O)Nc3ccc(C(F)(F)F)cc3)c2O[C@@H]1CN(C)C(=O)Nc1ccc(C(F)(F)F)cc1	none
C[C@@H]1CN([C@@H](C)CO)C(=O)c2cccc(NC(=O)Nc3ccc4c(c3)OCO4)c2O[C@@H]1CN(C)Cc1ccc(Oc2ccccc2)cc1	T cruzi HTS 73 (no result: A1 apoptosis 2)
C[C@H](CO)N1C[C@H](C)[C@H](CN(C)Cc2ccc(Oc3ccccc3)cc2)Oc2c(NC(=O)Nc3ccc(F)cc3)cccc2C1=O	none
O=C(N/N=C/C=C/c1ccccc1)c1ccccc1O	none
C[C@@H]1CN([C@@H](C)CO)C(=O)Cc2cc(NS(=O)(=O)c3ccc(Cl)cc3)ccc2O[C@@H]1CN(C)S(=O)(=O)c1ccc(Cl)cc1	T cruzi HTS 67 (no result: A1 apoptosis 2)
C[C@@H]1CN([C@H](C)CO)C(=O)Cc2cc(NC(=O)Nc3ccc(F)cc3)ccc2O[C@@H]1CN(C)Cc1ccc(-c2ccccc2)cc1	T cruzi HTS 61.1 (no result: A1 apoptosis 2)
C[C@@H]1CN([C@H](C)CO)C(=O)c2cc(NC(=O)Nc3ccc(C(F)(F)F)cc3)ccc2O[C@@H](C)CCCCO[C@H]1CN(C)Cc1ccc(C(F)(F)F)cc1	none (no result: T cruzi HTS, INS-1E ATP HTS)
C[C@@H]1CCCCO[C@@H](CN(C)Cc2ccc(Cl)c(Cl)c2)[C@@H](C)CN([C@H](C)CO)C(=O)c2cc(NS(=O)(=O)c3ccccc3)ccc2O1	T cruzi HTS 65.6 (no result: A1 apoptosis 2)
C=CCOC(=O)[C@H]1[C@@H]2C(=O)O[C@@H](c3ccccc3)[C@@H](c3ccccc3)N2[C@@H](c2ccc(OCCOC(=O)[C@@H]3C[C@@H]4C(=O)N[C@@H](Cc5ccccc5)C(=O)N4[C@@H]3c3cccc(OCCO)c3)cc2)[C@]12C(=O)Nc1ccc(I)cc12	none (no result: T cruzi HTS, INS-1E ATP HTS)
COc1ccc(S(=O)(=O)Nc2ccc3c(c2)CC(=O)N([C@H](C)CO)C[C@@H](C)[C@@H](CN(C)S(=O)(=O)c2ccc(Cl)cc2)O3)cc1	T cruzi HTS 60
O=C(CCCCCC(=O)Nc1ccccc1O)N/N=C/c1ccc(O)cc1	none
O=C(N/N=C/C1CCCCC1)c1ccccc1O	none (no result: A1 apoptosis 2)
COc1ccc(S(=O)(=O)Nc2ccc3c(c2)CC(=O)N([C@H](C)CO)C[C@@H](C)[C@@H](CN(C)S(=O)(=O)c2ccc(OC)cc2)O3)cc1	T cruzi HTS 67
C[C@@H]1CN([C@H](C)CO)C(=O)Cc2cc(NS(=O)(=O)c3cccs3)ccc2O[C@@H]1CN(C)S(=O)(=O)c1ccc(Cl)cc1	T cruzi HTS 72
Cc1ccc(S(=O)(=O)Nc2ccc3c(c2)C(=O)N([C@@H](C)CO)C[C@@H](C)[C@H](CN(C)C(=O)Nc2ccc(C(F)(F)F)cc2)OCCCC[C@@H](C)O3)cc1	none (no result: T cruzi HTS, INS-1E ATP HTS)
COC(=O)CCCCCCC(=O)N/N=C/c1ccoc1	none
O=C(NO)c1ccc(C(=O)N/N=C/c2ccc3ccccc3n2)cc1	none (no result: T cruzi HTS, INS-1E ATP HTS)
C[C@@H]1CN([C@@H](C)CO)C(=O)c2cccc(NC(=O)c3nc4ccccc4s3)c2O[C@H]1CN(C)S(=O)(=O)c1ccc(Cl)cc1	none (no result: A1 apoptosis 2)
C[C@@H]1CN([C@H](C)CO)C(=O)Cc2cc(NC(=O)Nc3ccc4c(c3)OCO4)ccc2O[C@@H]1CN(C)Cc1ccc(-c2ccccc2)cc1	T cruzi HTS 62
